The values that follow come from ChEMBL document CHEMBL1158579, “Antimicrobial triterpenoid glycosides from Cephalaria scoparia” (2010).

One assay relates to Escherichia coli. Kind of assay: Antimicrobial activity against Escherichia coli ATCC 23999 after 24 hrs by microdilution assay. Type of assay: functional. Summed up: (§1)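 Broth microdilution MIC in Mueller-Hinton broth. Inocula came from 24 h broth cultures grown at 37 °C, were adjusted to 0.5 McFarland and diluted 1:100 in broth. Compounds were tested at final concentrations of 256 to 0.5 µg/mL, with gentamycin at 128 to 0.25 µg/mL. Sealed plates were incubated 24 h at 37 °C. MIC was the lowest concentration with no visible growth. Clear wells were subcultured onto Mueller-Hinton agar. Triplicate.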

In assay [1] the test system is Staphylococcus epidermidis. The assay is described as follows: Antimicrobial activity against Staphylococcus epidermidis ATCC 12228 after 24 hrs by microdilution assay. Type of assay: functional. Summed up: as §1
For another assay, the system named is Pseudomonas aeruginosa. Kind of assay: Antimicrobial activity against Pseudomonas aeruginosa ATCC 27853 after 24 hrs by microdilution assay. Type of assay: functional. The procedure, abridged: as §1
The next assay concerns Salmonella enterica. Kind of assay: Antimicrobial activity against Salmonella Typhimurium CCM 5445 after 24 hrs by microdilution assay. Type of assay: functional, Salmonella enterica subsp. enterica serovar Typhimurium. The procedure, abridged: as §1
The next assay deals with Bacillus cereus. The assay is described as follows: Antimicrobial activity against Bacillus cereus ATCC 7064 after 24 hrs by microdilution assay. Type of assay: functional. Summed up:
as §1

The subject of the next assay is Staphylococcus aureus. Kind of assay: Antimicrobial activity against Staphylococcus aureus ATCC 6538-P after 24 hrs by microdilution assay. Type of assay: functional. The procedure, abridged:
as §1

Another assay has as its system Klebsiella pneumoniae. Kind of assay: Antimicrobial activity against Klebsiella pneumoniae CCM 2318 after 24 hrs by microdilution assay. Type of assay: functional. The procedure, abridged: as §1
A further assay has as its system Enterococcus faecalis. Kind of assay: Antimicrobial activity against Enterococcus faecalis ATCC 29212 after 24 hrs by microdilution assay. Type of assay: functional. Summed up:
as §1

Values after ≈ are worked out from the molar mass of the structure shown.

For the compound `C[C@@H]1O[C@@H](O[C@H]2[C@H](OC(=O)[C@]34CCC(C)(C)C[C@@H]3C3=CC[C@@H]5[C@@]6(C)CC[C@H](O[C@@H]7OC[C@H](O)[C@H](O)[C@H]7O)C(C)(C)[C@@H]6CC[C@@]5(C)[C@]3(C)CC4)O[C@H](CO[C@@H]3O[C@H](CO)[C@@H](O)[C@H](O)[C@H]3O)[C@@H](O)[C@@H]2O)[C@H](O)[C@H](O)[C@H]1O` [SCOPOSIDE A], the MIC was determined as 8 µg/mL (≈ 7.55 µM) with Escherichia coli (ATCC 23999, 24 h); 64 µg/mL (≈ 60.4 µM) in assay [1] (ATCC 12228, 24 h); 64 µg/mL (≈ 60.4 µM) against Pseudomonas aeruginosa (ATCC 27853, 24 h); 128 µg/mL (≈ 121 µM) in the assay on Salmonella enterica (CCM 5445, 24 h); 16 µg/mL (≈ 15.1 µM) against Bacillus cereus (ATCC 7064, 24 h); 128 µg/mL (≈ 121 µM) in the assay on Staphylococcus aureus. Besides, the MIC came to 64 µg/mL (≈ 60.4 µM) with Klebsiella pneumoniae (CCM 2318, 24 h) and 32 µg/mL (≈ 30.2 µM) against Enterococcus faecalis (ATCC 29212, 24 h).
Turning to `C[C@@H]1O[C@@H](O[C@H]2[C@H](O)[C@@H](O)[C@H](O[C@H]3CC[C@]4(C)[C@H]5CC=C6[C@H]7CC(C)(C)CC[C@]7(C(=O)O[C@@H]7O[C@H](CO[C@@H]8O[C@H](CO)[C@@H](O)[C@H](O)[C@H]8O)[C@@H](O)[C@H](O)[C@H]7O)CC[C@@]6(C)[C@]5(C)CC[C@H]4C3(C)C)O[C@@H]2CO)[C@H](O)[C@H](O[C@@H]2OC[C@@H](O[C@@H]3OC[C@@H](O)[C@H](O)[C@H]3O)[C@H](O)[C@H]2O)[C@H]1O` [SCOPOSIDE B], the MIC against Escherichia coli (ATCC 23999, 24 h) came out at 128 µg/mL (≈ 94.6 µM); in assay [1] (ATCC 12228, 24 h) it was 128 µg/mL (≈ 94.6 µM); in the assay with Pseudomonas aeruginosa (ATCC 27853, 24 h), 64 µg/mL (≈ 47.3 µM); against Salmonella enterica (CCM 5445, 24 h) it was 64 µg/mL (≈ 47.3 µM); in the assay on Bacillus cereus (ATCC 7064, 24 h) it was 16 µg/mL (≈ 11.8 µM); in the assay with Staphylococcus aureus, 256 µg/mL (≈ 189 µM). Also, the minimum inhibitory concentration (MIC) was 64 µg/mL (≈ 47.3 µM) with Klebsiella pneumoniae (CCM 2318, 24 h) and 64 µg/mL (≈ 47.3 µM) against Enterococcus faecalis (ATCC 29212, 24 h).
Take `C[C@@H]1O[C@@H](O[C@H]2[C@H](O[C@H]3CC[C@]4(C)[C@H]5CC=C6[C@H]7CC(C)(C)CC[C@]7(C(=O)O[C@@H]7O[C@H](CO[C@@H]8O[C@H](CO)[C@@H](O)[C@H](O)[C@H]8O)[C@@H](O)[C@H](O)[C@H]7O)CC[C@@]6(C)[C@]5(C)CC[C@H]4C3(C)C)OC[C@H](O)[C@@H]2O[C@@H]2OC[C@@H](O[C@@H]3O[C@H](CO)[C@@H](O)[C@H](O)[C@H]3O)[C@H](O)[C@H]2O)[C@H](O)[C@H](O[C@@H]2OC[C@@H](O)[C@H](O)[C@H]2O)[C@H]1O` [SCOPOSIDE C]: the MIC against Escherichia coli (ATCC 23999, 24 h) was 128 µg/mL (≈ 86.2 µM); in assay [1] (ATCC 12228, 24 h), 64 µg/mL (≈ 43.1 µM); against Pseudomonas aeruginosa (ATCC 27853, 24 h) it was 128 µg/mL (≈ 86.2 µM); against Salmonella enterica (CCM 5445, 24 h), 64 µg/mL (≈ 43.1 µM); in the assay on Bacillus cereus (ATCC 7064, 24 h) it was 32 µg/mL (≈ 21.5 µM); with Staphylococcus aureus it was 64 µg/mL (≈ 43.1 µM). Besides, the MIC stood at 64 µg/mL (≈ 43.1 µM) against Klebsiella pneumoniae (CCM 2318, 24 h) and 32 µg/mL (≈ 21.5 µM) against Enterococcus faecalis (ATCC 29212, 24 h).
GENTAMICIN: the minimal inhibitory concentration (MIC) against Escherichia coli turned out to be 1 µg/mL; in assay [1] it was 1 µg/mL; with Pseudomonas aeruginosa, 2 µg/mL; in the assay on Salmonella enterica (Salmonella enterica subsp. enterica serovar Typhimurium), 1 µg/mL; against Bacillus cereus, 4 µg/mL; in the assay on Staphylococcus aureus, 1 µg/mL. Besides, the values for the MIC in the assay on Klebsiella pneumoniae and against Enterococcus faecalis were 4 µg/mL and 16 µg/mL, respectively.
